The values that follow come from ChEMBL document CHEMBL3352788, “Characterization of selective exosite-binding inhibitors of matrix metalloproteinase 13 that prevent articular cartilage degradation in vitro” (J Med Chem, 2014).

The target of one data set is T1, Caspase-2 (Homo sapiens) (UniProt P42575).
T1 sequence (whole entry): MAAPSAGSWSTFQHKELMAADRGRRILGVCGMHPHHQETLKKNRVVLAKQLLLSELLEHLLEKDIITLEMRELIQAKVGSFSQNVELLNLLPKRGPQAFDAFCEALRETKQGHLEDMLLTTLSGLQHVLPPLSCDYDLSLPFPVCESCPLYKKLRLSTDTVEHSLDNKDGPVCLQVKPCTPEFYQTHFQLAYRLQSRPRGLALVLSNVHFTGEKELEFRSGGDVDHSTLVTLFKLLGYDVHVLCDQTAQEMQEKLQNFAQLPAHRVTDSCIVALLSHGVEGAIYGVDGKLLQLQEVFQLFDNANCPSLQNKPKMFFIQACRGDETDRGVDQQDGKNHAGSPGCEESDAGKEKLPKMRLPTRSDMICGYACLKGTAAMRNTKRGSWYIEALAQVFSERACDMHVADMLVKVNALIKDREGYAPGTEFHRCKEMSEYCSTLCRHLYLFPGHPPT
In words: Inhibition of recombinant human caspase 2 using DEVDAA substrate at up to 20 uM after 3 hrs. The method, boiled down: (§1)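 Outsourced microfluidic protease panel. Compound was preincubated with each protease for 30 min at 25 °C, then peptide substrate was added for 3 h at 25 °C and quenched with SDS/EDTA/iodoacetate. Substrate-to-product conversion was measured on LabChip. Compounds were tested singly in a 12-point 3-fold dilution series, top 20 μM (5 μM for two reference compounds).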

For data set [1], the target named is Beta-secretase 1 (Homo sapiens) (UniProt P56817). In words: Inhibition of recombinant human BACE1 using SEVNLDAEFRKKRR substrate at up to 20 uM after 3 hrs. In a few lines: as §1
A further data set concerns the target Collagenase 3 (Homo sapiens, UniProt P45452). In words: Non-competitive inhibition of full-length recombinant human MMP-13 assessed as fTHP-15 substrate hydrolysis.
The target in another data set is T2, Cytochrome P450 1A2 (Homo sapiens, UniProt P05177).
T2 sequence (P05177 whole entry): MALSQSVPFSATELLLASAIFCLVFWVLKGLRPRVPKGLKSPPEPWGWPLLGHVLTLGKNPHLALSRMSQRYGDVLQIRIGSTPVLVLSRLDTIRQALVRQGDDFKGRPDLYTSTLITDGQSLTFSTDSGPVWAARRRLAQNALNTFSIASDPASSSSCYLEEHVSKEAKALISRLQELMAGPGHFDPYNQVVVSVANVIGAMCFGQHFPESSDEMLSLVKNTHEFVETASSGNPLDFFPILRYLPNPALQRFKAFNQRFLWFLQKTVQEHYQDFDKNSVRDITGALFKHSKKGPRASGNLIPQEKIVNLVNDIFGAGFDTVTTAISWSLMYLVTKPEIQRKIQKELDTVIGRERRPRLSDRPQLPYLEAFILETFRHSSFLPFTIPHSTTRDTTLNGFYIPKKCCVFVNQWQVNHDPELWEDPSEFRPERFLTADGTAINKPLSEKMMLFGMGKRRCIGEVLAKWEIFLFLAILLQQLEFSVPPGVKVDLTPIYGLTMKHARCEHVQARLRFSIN
As to the kind of experiment: Inhibition of CYP1A2 (unknown origin) using tacrin substrate. The data set is classed as ADME. In a few lines: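 Human liver microsomes with probe substrate and an NADPH-regenerating system in 0.1 M potassium phosphate pH 7.4 at 37 °C, run in duplicate. Inhibitor at 0–20 μM (0–2.5 μM for one compound), eight concentrations. Reactions were stopped with acetonitrile/formic acid containing isotope-labelled internal standard, and metabolite area ratios were compared with and without inhibitor. IC50 was taken by linear interpolation between bracketing concentrations.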

For a further data set, the target named is Cytochrome P450 3A4 (Homo sapiens, UniProt P08684). As to the kind of experiment: Inhibition of CYP3A4 (unknown origin) using testosterone substrate. Type of data set: ADME. In a few lines: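 Reactions stopped with acetonitrile/0.1% formic acid plus labelled internal standard. Metabolite measured by LC-MS area ratio. IC50 by linear interpolation.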
Another data set relates to Liver. As to the kind of experiment: Half life in mouse liver microsomes by LC-MS/MS analysis. The data set is classed as ADME. In a few lines:
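Compound at 1 μM with 1 mg/mL liver microsomes in 100 mM potassium phosphate pH 7.4 at 37 °C with shaking. Reaction started with 1 mM NADPH (final). Aliquots were taken at 0, 5, 10, 20, 40 and 60 min and quenched in acetonitrile. Parallel incubations without NADPH were run.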

In data set [2] the target is Prothrombin (Homo sapiens) (UniProt P00734). As to the kind of experiment: Inhibition of recombinant human thrombin using PRTLT substrate at up to 5 uM after 3 hrs. In a few lines: (§2)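 In this microfluidic protease panel, enzyme and compound were preincubated 30 min at 25 °C. The peptide substrate was added and the reaction was incubated 3 h at 25 °C, then quenched (SDS, EDTA, iodoacetate). Activity was read as % substrate converted to product. Dose–response was singlicate, 12-point 3-fold dilutions spanning 5 μM to 0.028 nM. IC50 was the concentration leaving 50% activity relative to no-compound control.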

The target of data set [3] is T3, Cathepsin K (Homo sapiens) (UniProt P43235).
T3 sequence (whole entry): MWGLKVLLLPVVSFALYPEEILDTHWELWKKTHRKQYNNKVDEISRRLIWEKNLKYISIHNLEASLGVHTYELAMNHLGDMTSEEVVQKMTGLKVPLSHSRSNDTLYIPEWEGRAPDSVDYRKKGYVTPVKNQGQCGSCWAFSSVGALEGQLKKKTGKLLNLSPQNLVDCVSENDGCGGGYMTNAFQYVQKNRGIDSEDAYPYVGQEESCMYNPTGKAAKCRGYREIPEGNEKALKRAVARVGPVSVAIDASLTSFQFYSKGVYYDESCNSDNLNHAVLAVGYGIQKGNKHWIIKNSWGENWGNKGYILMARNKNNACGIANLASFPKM
In words: Inhibition of recombinant human cathepsin K using HHQKLVFFAE substrate at up to 5 uM after 3 hrs. The method, boiled down: as §1

A further data set addresses Furin (Homo sapiens) (UniProt P09958). In words: Inhibition of recombinant human furin using RRVKRSLD substrate at up to 5 uM after 3 hrs. In a few lines:
as §2

In data set [4] the target is Cathepsin D (Homo sapiens) (UniProt P07339). In words: Inhibition of recombinant human cathepsin D using EVNLDAEFRK substrate at up to 5 uM after 3 hrs. In a few lines: as §1
In data set [5] the target is Cathepsin S (Homo sapiens) (UniProt P25774). As to the kind of experiment: Inhibition of recombinant human cathepsin S using RTLTAK substrate at up to 5 uM after 3 hrs. The method, boiled down: as §2

One may read the inhibition as the percentage by which the read-out fell short of the control. A word on the IC50: it is the midpoint of a concentration-inhibition curve.

Bounds are passed on as bounds.

Sequence of Beta-secretase 1 (Homo sapiens) (P56817 whole entry): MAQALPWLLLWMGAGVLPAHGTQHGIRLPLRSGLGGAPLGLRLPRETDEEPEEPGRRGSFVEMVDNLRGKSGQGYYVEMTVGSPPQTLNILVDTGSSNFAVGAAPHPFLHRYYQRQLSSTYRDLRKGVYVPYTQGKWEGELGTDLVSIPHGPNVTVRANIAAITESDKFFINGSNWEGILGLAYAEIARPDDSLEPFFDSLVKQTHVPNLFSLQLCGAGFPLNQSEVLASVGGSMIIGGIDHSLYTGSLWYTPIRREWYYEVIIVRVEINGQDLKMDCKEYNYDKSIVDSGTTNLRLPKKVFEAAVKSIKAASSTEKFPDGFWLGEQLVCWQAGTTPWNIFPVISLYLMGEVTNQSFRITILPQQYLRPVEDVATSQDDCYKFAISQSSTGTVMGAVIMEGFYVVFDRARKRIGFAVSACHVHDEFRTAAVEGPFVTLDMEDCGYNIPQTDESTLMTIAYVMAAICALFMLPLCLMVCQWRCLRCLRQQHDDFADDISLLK
Sequence of Furin (Homo sapiens) (P09958 whole entry): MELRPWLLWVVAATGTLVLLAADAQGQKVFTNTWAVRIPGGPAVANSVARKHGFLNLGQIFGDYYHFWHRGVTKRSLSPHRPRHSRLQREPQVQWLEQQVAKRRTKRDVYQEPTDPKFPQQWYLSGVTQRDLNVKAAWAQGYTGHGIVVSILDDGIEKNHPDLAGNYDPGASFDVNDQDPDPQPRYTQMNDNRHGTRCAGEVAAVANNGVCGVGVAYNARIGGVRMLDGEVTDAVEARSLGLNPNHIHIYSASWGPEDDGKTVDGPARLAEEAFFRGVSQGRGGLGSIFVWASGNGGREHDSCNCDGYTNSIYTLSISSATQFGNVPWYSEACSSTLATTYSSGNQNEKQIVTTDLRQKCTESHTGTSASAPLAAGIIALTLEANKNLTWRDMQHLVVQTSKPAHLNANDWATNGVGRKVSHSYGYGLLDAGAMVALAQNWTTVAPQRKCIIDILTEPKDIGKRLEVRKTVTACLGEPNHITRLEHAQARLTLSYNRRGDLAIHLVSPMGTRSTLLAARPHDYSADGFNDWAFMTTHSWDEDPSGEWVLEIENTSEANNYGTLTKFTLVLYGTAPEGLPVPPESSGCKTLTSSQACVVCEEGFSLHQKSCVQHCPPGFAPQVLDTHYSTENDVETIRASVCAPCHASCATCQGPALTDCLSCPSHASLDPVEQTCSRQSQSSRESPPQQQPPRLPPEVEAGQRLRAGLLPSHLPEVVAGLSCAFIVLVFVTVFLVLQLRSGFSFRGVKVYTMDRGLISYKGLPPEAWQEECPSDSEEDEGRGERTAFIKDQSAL
Sequence of Cathepsin D (Homo sapiens) (P07339 65-162 limits assumed): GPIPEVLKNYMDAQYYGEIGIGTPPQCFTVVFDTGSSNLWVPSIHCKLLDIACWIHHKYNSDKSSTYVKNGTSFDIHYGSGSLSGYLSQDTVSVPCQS
Sequence of Cathepsin D (Homo sapiens) (P07339 169-412 limits assumed): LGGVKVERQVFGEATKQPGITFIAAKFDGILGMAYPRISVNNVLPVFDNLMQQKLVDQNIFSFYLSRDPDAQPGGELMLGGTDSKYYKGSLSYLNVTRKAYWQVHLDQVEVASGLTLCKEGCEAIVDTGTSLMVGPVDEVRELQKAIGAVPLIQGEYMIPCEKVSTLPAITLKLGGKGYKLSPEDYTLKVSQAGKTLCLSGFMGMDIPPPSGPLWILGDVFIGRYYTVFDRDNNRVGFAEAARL
Sequence of Cathepsin S (Homo sapiens) (P25774 115-331 limits assumed): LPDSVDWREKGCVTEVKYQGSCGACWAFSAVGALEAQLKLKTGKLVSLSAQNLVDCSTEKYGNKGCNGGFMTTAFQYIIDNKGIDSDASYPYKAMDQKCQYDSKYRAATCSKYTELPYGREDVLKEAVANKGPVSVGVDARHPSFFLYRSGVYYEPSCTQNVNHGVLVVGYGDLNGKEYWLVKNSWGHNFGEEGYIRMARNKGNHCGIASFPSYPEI
Sequence of Cytochrome P450 3A4 (P08684 whole entry): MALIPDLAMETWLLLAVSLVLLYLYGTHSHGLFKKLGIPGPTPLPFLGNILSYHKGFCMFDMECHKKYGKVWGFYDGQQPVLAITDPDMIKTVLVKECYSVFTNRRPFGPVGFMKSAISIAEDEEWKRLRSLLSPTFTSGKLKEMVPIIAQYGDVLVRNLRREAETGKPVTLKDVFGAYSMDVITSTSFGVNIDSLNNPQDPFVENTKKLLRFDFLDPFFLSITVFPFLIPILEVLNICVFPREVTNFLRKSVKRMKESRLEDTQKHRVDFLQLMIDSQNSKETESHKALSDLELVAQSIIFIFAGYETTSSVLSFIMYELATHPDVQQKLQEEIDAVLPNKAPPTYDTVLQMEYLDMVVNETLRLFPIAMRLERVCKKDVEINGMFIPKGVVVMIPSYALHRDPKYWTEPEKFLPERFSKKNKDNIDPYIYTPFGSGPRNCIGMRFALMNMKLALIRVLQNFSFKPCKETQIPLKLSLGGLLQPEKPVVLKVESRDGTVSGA

`Cc1ccc(CSc2nc(O)c3c(n2)CCC3)cc1`: the inhibition (at Caspase-2 (Homo sapiens); in data set [1]) was under 10% each time.

For the compound `COC(=O)c1ccc(CSc2nc3c(c(=O)[nH]2)CCC3)cc1`, the IC50 on Collagenase 3 is 2.8 µM; on Cytochrome P450 1A2 it was over 20 µM; against Cytochrome P450 3A4, over 20 µM. For the same compound, the inhibition (on Caspase-2 (Homo sapiens); in data set [1]) was under 10% throughout. In addition, the t1/2 in the data set with Liver stood at 2 min.

Compound `Cc1cc(CNC(=O)c2cc(C(=O)NCc3ccc(F)c(C)c3)ncn2)ccc1F` registered an IC50 against Cytochrome P450 1A2 of over 20 µM. Also, the inhibition (in data set [2]; in data set [3]; at Furin (Homo sapiens); in data set [4]; in data set [5]) was under 10% each time.

Take `Cn1c(=O)n(Cc2ccc(C(=O)O)cc2)c(=O)c2cc(C#CCc3ccccc3)ccc21`: the IC50 on Cytochrome P450 1A2 is over 2.5 µM. The inhibition in data set [2] was under 10%; in data set [3] it was over 10%; at Furin (Homo sapiens), under 10%; in data set [4], under 10%; in [5] it was under 10%.

With `Oc1nc(SCc2ccc(Cl)cc2)nc2c1CCC2`, the IC50 on Collagenase 3 is 3.4 µM; against Cytochrome P450 1A2 it was 8.6 µM; against Cytochrome P450 3A4 it was over 20 µM. The inhibition (on Caspase-2 (Homo sapiens); in [1]) was under 10% each time. In the data set with Liver, the t1/2 came out at 1.3 min.
